According to ChEMBL document CHEMBL1135736, “Synthesis and biological evaluation of a new furo[2,3-h]quinolin-2(1H)-one” (J Med Chem, 2002):

What was measured:
Mus musculus [1] = species on record: Mus musculus; assay: Mean survival time when 4x10E-6 viable cells were injected and challenge performed 21 days after injection of photoinactivated cells; type: ADME, organism-based; conditions: in vivo, 504 h
Procedure, shortened: (§1)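 Mice, groups of 10, primed by ip injection of 5 × 10^6 Ehrlich cells. Before injection, these cells were photoinactivated with UVA light (2.7 kJ m-2) in the presence of 2 μM drug. Viable untreated Ehrlich cells were given later as the tumor challenge, at varying cell numbers and times after priming. Mortality (%) and mean survival time (days) were recorded.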

Mus musculus [2] = species on record: Mus musculus; assay: Percent mortality observed when 0.3x10E-6 viable cells were injected and challenge performed 21 days after injection of photoinactivated cells; type: organism-based; conditions: in vivo, 504 h; procedure, shortened: as §1
[3] = Antiproliferative effect on DNA synthesis of mammalian cells upon UVA irradiation.; type: functional; conditions: light or radiation study, read-out: ID50
Procedure, shortened: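 Ehrlich cells, DNA synthesis inhibition. Cells held with 2 µM drug and exposed to graded UVA doses. ID50 is the UVA dose (kJ m-2) giving 50% inhibition, calculated by probit analysis, pooled from several experiments.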

Mus musculus [4] = species on record: Mus musculus; assay: Mean survival time when 0.3x10E-6 viable cells were injected and challenge performed 8 days after injection of photoinactivated cells; type: ADME, organism-based; conditions: in vivo, 192 h; procedure, shortened: as §1
Mus musculus [5] = species on record: Mus musculus; assay: Percent mortality observed when 0.3x10E-6 viable cells were injected and challenge performed 8 days after injection of photoinactivated cells; type: ADME, organism-based; conditions: in vivo, 192 h; procedure, shortened: as §1
Mus musculus [6] = species on record: Mus musculus; assay: Percent mortality observed when 1x10E-6 viable cells were injected and challenge performed 21 days after injection of photoinactivated cells; type: ADME, organism-based; conditions: in vivo, 504 h; procedure, shortened: as §1
Mus musculus [7] = species on record: Mus musculus; assay: Mean survival time when 1x10E-6 viable cells were injected and challenge performed 21 days after injection of photoinactivated cells; type: ADME, organism-based; conditions: in vivo, 504 h; procedure, shortened: as §1
Mus musculus [8] = species on record: Mus musculus; assay: Percent mortality observed when 4x10E-6 viable cells were injected and challenge performed 21 days after injection of photoinactivated cells; type: ADME, organism-based; conditions: in vivo, 504 h; procedure, shortened: as §1
Mus musculus [9] = species on record: Mus musculus; assay: Mean survival time when 0.3x10E-6 viable cells were injected and challenge performed 15 days after injection of photoinactivated cells; type: ADME, organism-based; conditions: in vivo, 360 h; procedure, shortened: as §1
[10] = Antiproliferative effect on clonal growth of mammalian cells upon UVA irradiation.; type: functional; conditions: light or radiation study, read-out: ID50
Procedure, shortened: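 CHO cells, clonal growth (colony-forming) inhibition. Cells given graded UVA doses in the presence of 2 µM drug. Reported ID50 is the UVA dose (kJ m-2) producing 50% inhibition, derived by probit analysis over several experiments.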

Mus musculus [11] = species on record: Mus musculus; assay: Percent mortality observed when 0.3x10E-6 viable cells were injected and challenge performed 15 days after injection of photoinactivated cells; type: organism-based; conditions: in vivo, 360 h; procedure, shortened: as §1
Mus musculus [12] = species on record: Mus musculus; assay: Mean survival time when 0.3x10E-6 viable cells were injected and challenge performed 21 days after injection of photoinactivated cells; type: ADME, organism-based; conditions: in vivo, 504 h; procedure, shortened: as §1

Row | Structure (SMILES) | Mean survival time (Mus musculus [1]) | Mortality (Mus musculus [2]) | IC50 [3] | Mean survival time (Mus musculus [4]) | Mortality (Mus musculus [5]) | Mortality (Mus musculus [6]) | Mean survival time (Mus musculus [7]) | Mortality (Mus musculus [8]) | Mean survival time (Mus musculus [9]) | IC50 [10] | Mortality (Mus musculus [11]) | Mean survival time (Mus musculus [12])
1 | Cc1cc2c(o1)c(C)cc1c(CO)cc(=O)n(C)c12 | 15.8 days | 0% | 0.65 kJ m-2 | 21.3 days | 70% | 30% | 10.6 days | 100% | 25 days | 0.02 kJ m-2 | 35% | > 60 days
2 | COc1c2occc2cc2ccc(=O)oc12 [METHOXSALEN] |  |  | 36.6 kJ m-2 |  |  |  |  |  |  | 0.84 kJ m-2 |  | 
